The target in test [1] is LIM domain kinase 1 (Homo sapiens) (UniProt P53667). Description: Binding affinity to wild-type human full length LIMK1 (M1 to D647 residues) expressed in bacterial expression system assessed as residual binding level at 1 uM by Kinomescan method relative to control. In short, it runs like this:
(§1)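 Single-point kinome-wide KINOMEscan binding panel, test compound at 1 μM, run by the provider's standard protocol.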

Test [2] has as its target Serine/threonine-protein kinase SIK2 (Homo sapiens) (UniProt Q9H0K1). Description: Binding affinity to wild-type human full length SIK2 (M1 to N926 residues) expressed in bacterial expression system assessed as residual binding level at 1 uM by Kinomescan method relative to control. In short, it runs like this: as §1
The target in test [3] is Tyrosine-protein kinase Fes/Fps (Homo sapiens) (UniProt P07332). Description: Binding affinity to wild-type human partial length FES (I527 to R822 residues) expressed in bacterial expression system assessed as residual binding level at 1 uM by Kinomescan method relative to control.
Test [4] addresses Serine/threonine-protein kinase ULK1 (Homo sapiens) (UniProt O75385). Description: Binding affinity to wild-type human partial length ULK1 (M1 to T309 residues) expressed in mammalian expression system assessed as residual binding level at 1 uM by Kinomescan method relative to control.
In test [5] the test system is Phosphatidylinositol 4,5-bisphosphate 3-kinase catalytic subunit alpha isoform (Homo sapiens), P42336 [H1047L]. Description: Binding affinity to human partial length PIK3CA H1047L mutant (R108 to N1068 residues) expressed in mammalian expression system assessed as residual binding level at 1 uM by Kinomescan method relative to control.
For test [6], the target named is Serine/threonine-protein kinase TAO2 (Homo sapiens) (UniProt Q9UL54). Description: Binding affinity to wild-type human partial length TAOK2 (M1 to A320 residues) expressed in mammalian expression system assessed as residual binding level at 1 uM by Kinomescan method relative to control.
For test [7], the target named is SNF-related serine/threonine-protein kinase (Homo sapiens) (UniProt Q9NRH2). Description: Binding affinity to wild-type human partial length SNRK (M1 to E339 residues) expressed in mammalian expression system assessed as residual binding level at 1 uM by Kinomescan method relative to control.
Test [8] addresses Cyclin-dependent kinase 19 (Homo sapiens) (UniProt Q9BWU1). Description: Binding affinity to wild-type human partial length CDK11 (M1 to N360 residues) expressed in bacterial expression system assessed as residual binding level at 1 uM by Kinomescan method relative to control.
Test [9] concerns the target Dual specificity protein kinase TTK (Homo sapiens) (UniProt P33981). Description: Binding affinity to wild-type human partial length TTK (N505 to V798 residues) expressed in bacterial expression system assessed as residual binding level at 1 uM by Kinomescan method relative to control.
Test [10] addresses Dual specificity mitogen-activated protein kinase kinase 1 (Homo sapiens) (UniProt Q02750). Description: Binding affinity to wild-type human full length MEK1 (M1 to V393 residues) expressed in mammalian expression system assessed as residual binding level at 1 uM by Kinomescan method relative to control. Put shortly:
as §1

Test [11] has as its system ALK tyrosine kinase receptor (Homo sapiens), Q9UM73 [C1156Y]. Description: Binding affinity to wild-type human partial length ALK C1156Y mutant (I1088 to E1409 residues) expressed in mammalian expression system assessed as residual binding level at 1 uM by Kinomescan method relative to control.
Test [12] addresses Serine/threonine-protein kinase Nek3 (Homo sapiens) (UniProt P51956). Description: Binding affinity to wild-type human full length NEK3 (M1 to R506 residues) expressed in mammalian expression system assessed as residual binding level at 1 uM by Kinomescan method relative to control. Put shortly:
as §1

Test [13] concerns the target Tyrosine-protein kinase HCK (Homo sapiens) (UniProt P08631). Description: Binding affinity to wild-type human full length HCK (M22 to P526 residues) expressed in bacterial expression system assessed as residual binding level at 1 uM by Kinomescan method relative to control. In short, it runs like this: as §1
Test [14] has as its target Serine/threonine-protein kinase N2 (Homo sapiens) (UniProt Q16513). Description: Binding affinity to wild-type human partial length PKN2 (E634 to C984 residues) expressed in bacterial expression system assessed as residual binding level at 1 uM by Kinomescan method relative to control.
The target of test [15] is Dual specificity mitogen-activated protein kinase kinase 3 (Homo sapiens) (UniProt P46734). Description: Binding affinity to wild-type human full length MEK3 (M1 to S318 residues) expressed in mammalian expression system assessed as residual binding level at 1 uM by Kinomescan method relative to control. In short, it runs like this:
as §1

The values below come from ChEMBL document CHEMBL4382192, “Discovery of a potent dual ALK and EGFR T790M inhibitor” (Eur J Med Chem, 2017).

Tyrosine-protein kinase HCK (Homo sapiens), sequence (P08631 2-526 limits assumed): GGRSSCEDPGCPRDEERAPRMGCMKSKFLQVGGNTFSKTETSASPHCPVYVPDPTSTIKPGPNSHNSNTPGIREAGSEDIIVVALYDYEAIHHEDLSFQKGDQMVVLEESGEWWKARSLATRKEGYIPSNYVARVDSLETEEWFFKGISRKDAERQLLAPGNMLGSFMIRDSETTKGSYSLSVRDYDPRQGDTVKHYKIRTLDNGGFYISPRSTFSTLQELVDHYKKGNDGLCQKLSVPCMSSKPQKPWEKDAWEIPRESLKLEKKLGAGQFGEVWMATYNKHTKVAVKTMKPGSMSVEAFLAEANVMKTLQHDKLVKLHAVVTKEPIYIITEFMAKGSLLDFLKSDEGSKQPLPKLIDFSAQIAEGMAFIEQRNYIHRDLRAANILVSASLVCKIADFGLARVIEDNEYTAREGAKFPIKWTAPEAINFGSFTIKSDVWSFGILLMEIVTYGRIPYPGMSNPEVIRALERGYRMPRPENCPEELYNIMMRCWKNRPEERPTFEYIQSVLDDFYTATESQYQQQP
Serine/threonine-protein kinase TAO2 (Homo sapiens), sequence (Q9UL54 whole entry, the tested form may be a part): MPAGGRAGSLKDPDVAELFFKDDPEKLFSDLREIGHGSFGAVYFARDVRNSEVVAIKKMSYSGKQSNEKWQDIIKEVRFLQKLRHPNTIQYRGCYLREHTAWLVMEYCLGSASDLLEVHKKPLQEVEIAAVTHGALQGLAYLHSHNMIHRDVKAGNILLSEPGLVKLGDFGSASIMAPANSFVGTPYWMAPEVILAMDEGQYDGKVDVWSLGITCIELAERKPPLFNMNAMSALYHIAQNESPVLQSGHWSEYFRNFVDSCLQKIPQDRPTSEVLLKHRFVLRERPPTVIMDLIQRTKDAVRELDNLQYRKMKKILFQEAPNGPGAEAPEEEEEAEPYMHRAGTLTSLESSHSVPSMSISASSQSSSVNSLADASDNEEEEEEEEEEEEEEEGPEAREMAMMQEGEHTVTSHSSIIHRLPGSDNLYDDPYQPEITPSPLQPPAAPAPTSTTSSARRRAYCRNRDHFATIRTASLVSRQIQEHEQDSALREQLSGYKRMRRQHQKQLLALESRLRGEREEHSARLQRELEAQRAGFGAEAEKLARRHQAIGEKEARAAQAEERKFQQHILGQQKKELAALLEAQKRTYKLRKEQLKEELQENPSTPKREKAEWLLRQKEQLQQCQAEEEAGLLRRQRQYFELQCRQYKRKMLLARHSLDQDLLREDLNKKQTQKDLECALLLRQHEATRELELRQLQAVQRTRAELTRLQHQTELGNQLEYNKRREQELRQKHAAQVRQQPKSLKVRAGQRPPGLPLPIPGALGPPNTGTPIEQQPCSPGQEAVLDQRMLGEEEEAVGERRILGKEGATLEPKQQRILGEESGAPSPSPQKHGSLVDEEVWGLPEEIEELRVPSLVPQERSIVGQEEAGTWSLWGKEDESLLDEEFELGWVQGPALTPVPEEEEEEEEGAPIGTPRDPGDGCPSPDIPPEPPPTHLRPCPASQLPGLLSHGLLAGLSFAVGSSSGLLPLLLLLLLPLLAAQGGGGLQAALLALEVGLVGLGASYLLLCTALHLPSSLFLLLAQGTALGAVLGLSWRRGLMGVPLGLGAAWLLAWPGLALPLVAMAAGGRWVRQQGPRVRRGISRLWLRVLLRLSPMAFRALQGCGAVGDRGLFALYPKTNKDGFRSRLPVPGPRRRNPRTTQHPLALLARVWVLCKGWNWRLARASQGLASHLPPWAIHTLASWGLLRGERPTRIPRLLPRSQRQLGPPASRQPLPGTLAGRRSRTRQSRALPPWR
Dual specificity mitogen-activated protein kinase kinase 3 (Homo sapiens), sequence (P46734 whole entry, the tested form may be a part): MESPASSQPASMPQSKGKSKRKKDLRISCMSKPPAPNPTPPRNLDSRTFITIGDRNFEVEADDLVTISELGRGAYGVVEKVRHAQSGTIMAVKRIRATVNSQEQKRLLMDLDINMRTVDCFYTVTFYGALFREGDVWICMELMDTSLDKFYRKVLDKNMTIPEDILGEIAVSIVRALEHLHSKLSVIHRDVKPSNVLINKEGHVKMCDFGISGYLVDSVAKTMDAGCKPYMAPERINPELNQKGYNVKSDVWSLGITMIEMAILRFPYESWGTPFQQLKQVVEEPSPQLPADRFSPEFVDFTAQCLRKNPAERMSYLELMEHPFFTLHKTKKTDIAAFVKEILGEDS
SNF-related serine/threonine-protein kinase (Homo sapiens), sequence (Q9NRH2 whole entry, the tested form may be a part): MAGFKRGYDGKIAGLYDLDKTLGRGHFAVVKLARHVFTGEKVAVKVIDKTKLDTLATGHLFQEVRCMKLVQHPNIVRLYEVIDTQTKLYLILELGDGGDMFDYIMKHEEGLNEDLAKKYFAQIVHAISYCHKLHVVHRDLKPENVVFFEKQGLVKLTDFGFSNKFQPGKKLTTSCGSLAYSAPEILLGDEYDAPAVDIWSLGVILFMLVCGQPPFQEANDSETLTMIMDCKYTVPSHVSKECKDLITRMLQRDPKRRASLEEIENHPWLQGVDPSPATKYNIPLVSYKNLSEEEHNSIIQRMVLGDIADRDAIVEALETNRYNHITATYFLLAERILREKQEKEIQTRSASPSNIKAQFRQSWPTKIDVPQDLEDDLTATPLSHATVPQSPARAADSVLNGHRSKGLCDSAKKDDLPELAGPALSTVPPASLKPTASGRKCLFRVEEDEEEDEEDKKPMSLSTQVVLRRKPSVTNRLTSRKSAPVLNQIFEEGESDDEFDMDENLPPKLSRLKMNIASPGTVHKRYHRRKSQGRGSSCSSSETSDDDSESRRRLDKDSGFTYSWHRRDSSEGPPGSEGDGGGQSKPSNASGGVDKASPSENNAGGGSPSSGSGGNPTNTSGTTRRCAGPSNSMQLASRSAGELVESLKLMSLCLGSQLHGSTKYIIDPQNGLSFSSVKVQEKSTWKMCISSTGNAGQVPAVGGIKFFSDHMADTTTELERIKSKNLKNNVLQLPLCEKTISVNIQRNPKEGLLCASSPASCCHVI
LIM domain kinase 1 (Homo sapiens), sequence (P53667 whole entry, looked up, the tested form may be a part): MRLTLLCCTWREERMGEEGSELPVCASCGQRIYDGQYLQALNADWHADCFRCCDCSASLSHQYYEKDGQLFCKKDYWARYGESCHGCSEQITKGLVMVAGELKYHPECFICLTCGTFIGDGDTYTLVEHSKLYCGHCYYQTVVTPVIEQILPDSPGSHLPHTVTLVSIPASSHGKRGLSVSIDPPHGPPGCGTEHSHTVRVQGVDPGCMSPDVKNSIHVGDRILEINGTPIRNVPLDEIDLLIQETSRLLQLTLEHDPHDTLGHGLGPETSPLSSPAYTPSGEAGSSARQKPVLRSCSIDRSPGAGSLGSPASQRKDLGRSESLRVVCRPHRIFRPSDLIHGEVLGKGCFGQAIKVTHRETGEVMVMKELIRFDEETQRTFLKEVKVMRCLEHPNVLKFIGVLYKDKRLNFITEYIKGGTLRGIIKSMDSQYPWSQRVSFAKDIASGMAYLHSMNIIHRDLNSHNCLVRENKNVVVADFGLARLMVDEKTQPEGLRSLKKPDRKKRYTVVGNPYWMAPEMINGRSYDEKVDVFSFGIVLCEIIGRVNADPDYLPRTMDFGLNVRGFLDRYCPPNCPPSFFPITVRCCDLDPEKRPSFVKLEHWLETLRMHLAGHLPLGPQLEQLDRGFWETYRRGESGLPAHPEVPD
Cyclin-dependent kinase 19 (Homo sapiens), sequence (Q9BWU1 whole entry, the tested form may be a part): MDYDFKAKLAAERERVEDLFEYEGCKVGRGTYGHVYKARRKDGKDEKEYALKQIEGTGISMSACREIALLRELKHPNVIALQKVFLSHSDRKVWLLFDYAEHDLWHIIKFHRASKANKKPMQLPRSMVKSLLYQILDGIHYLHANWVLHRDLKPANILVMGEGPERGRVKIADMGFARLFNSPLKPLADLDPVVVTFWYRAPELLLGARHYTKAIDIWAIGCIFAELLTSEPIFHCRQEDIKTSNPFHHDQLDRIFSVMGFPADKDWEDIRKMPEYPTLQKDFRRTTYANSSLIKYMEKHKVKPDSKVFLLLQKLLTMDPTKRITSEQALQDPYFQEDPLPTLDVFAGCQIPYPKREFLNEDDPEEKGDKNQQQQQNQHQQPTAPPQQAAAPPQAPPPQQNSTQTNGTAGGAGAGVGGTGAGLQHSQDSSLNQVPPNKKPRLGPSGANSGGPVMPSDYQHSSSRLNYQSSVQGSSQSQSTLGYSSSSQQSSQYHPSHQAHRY
Dual specificity mitogen-activated protein kinase kinase 1 (Homo sapiens), sequence (Q02750 whole entry, the tested form may be a part): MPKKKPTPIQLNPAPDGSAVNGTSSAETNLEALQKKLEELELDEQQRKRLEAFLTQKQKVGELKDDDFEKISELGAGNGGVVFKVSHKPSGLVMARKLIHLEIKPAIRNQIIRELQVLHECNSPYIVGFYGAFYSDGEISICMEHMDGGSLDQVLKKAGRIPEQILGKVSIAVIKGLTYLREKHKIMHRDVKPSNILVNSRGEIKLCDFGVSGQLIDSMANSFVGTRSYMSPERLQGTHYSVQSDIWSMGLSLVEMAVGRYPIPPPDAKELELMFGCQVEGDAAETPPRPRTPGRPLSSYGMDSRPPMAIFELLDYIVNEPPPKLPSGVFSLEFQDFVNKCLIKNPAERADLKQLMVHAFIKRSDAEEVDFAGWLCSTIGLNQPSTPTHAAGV
Serine/threonine-protein kinase Nek3 (Homo sapiens), sequence (P51956 whole entry, the tested form may be a part): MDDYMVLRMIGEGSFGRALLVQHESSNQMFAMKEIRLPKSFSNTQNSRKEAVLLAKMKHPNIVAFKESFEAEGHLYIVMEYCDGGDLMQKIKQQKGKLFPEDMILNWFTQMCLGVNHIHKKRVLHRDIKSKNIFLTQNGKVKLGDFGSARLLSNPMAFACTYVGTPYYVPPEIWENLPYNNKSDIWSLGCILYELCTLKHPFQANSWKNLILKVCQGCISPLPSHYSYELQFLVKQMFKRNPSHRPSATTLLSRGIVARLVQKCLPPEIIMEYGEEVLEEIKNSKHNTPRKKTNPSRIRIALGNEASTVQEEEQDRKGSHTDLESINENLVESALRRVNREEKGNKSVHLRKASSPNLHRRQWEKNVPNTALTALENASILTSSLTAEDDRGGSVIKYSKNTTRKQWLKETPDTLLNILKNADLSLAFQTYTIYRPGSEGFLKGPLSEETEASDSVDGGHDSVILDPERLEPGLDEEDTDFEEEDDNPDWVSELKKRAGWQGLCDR

For `C=CC(=O)Nc1cc(Nc2ncc(Cl)c(Nc3ccccc3S(=O)(=O)C(C)C)n2)c(OC)cc1N(C)CCN(C)C`, the Activity in [1] was 87%; in [2] it was 38%; in [3], 1.4%; in test [4] it was 0.3%; in test [5], 86%; in test [6], 52%. In addition, the Activity was determined as 72% in [7]; 86% in test [8]; 29% in test [9]; 72% in test [10]; 0.2% in test [11]; 67% in [12]. Besides, the Activity in [13] was 49%; in test [14], 70%; in [15], 52%.
